SIRT5 block = SIRT5 desuccinylase inhibitors, primary screen, biochemical, fluorescence imaging, single point, set 5. NAD-dependent protein deacylase sirtuin-5, mitochondrial (Homo sapiens), Q9NXA8. AID 652115, 2013. Purified SirT5, succinyl-peptide AMC, trypsin-coupled fluorescence. inhibition, % at 15 µM. hit rate 1.1% among 330,000; in the data active = inhibition above about 15%
ERp5 block = inhibitors of ERp5-driven insulin aggregation, primary screen, biochemical, turbidity, absorbance 650 nm, single point | Protein disulfide-isomerase A6 (Homo sapiens), Q15084 | 90 min | inhibition, % at 9.99 µM | hit rate 0.05% among 350,000;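 active = mean replicate inhibition above about 25%, with every replicate also reaching it, limit read from the data, passing the limit was not always enough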
GSIS activator = GLuc luminescence reporter in INS-1E cells, primary screen for activators of glucose-dependent secretion of insulin. activation, % at 16.6 µM. INS-1E GLuc reporter insulin secretion, 2-3 h. hit rate 0.61% among 370,000;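 active = lowest replicate activation of at least 40%, so every replicate reaches that level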;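 note: 0% = median of neutral control wells and 100% = median of IBMX positive control wells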
S100A4 MyoIIA = inhibitors of S100A4-myosin IIA peptide binding, primary screen, biochemical, fluorescence polarization, TAMRA-MyoIIA peptide; Protein S100-A4 (Homo sapiens), P26447; inhibition, % at 10.7 µM; hit rate 0.14% among 360,000;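 active = mean inhibition of at least 70% across replicates, with every replicate also reaching that level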
Target sequence (P26447 whole entry, looked up): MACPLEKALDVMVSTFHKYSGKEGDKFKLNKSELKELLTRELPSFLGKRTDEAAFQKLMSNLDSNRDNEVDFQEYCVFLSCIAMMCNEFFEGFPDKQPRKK
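Assay system: human S100A4 monomer with TAMRA-labelled myosin IIA peptide / Buffer or medium: Calcium-containing HEPES buffer, pH 7.2 / Reagent: TAMRA-labelled myosin IIA heavy-chain peptide probe, 5 nM / Compound: one dose per compound / Timing: polarization read 5 min after assay mix addition, stable 5–60 min / Benchmarks: neutral control DMSO, positive control TFP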
PDI inh = inhibitors of human PDI, primary screen, biochemical, turbidity, single point, plate reader; Protein disulfide-isomerase (Homo sapiens), P07237; PDI insulin aggregation turbidity, A650, 90 min; inhibition, % at 10 µM; hit rate 0.052% among 350,000;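 active = mean inhibition across replicates of 30% or more, whatever share of single replicates reach that level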
Target sequence (P07237 whole entry, looked up): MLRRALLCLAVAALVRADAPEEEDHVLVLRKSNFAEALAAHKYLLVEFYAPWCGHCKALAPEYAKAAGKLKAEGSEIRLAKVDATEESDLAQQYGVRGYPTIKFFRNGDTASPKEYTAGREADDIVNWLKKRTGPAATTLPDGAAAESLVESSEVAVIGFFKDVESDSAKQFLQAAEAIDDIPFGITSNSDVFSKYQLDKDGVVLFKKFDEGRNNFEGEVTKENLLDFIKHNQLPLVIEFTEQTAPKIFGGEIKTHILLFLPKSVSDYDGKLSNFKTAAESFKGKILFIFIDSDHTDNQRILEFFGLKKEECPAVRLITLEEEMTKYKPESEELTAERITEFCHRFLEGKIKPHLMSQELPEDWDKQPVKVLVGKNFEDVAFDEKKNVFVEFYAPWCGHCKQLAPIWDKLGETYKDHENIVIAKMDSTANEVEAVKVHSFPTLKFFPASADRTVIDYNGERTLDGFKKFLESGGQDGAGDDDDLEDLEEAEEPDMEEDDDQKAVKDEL
* = called active by the depositor; ? = inconclusive; . = no result given; ! = not active in a repeat. Most compounds without a hit are left out; they make up all but 1.5% or so of the library.

SMILES	SIRT5 block	ERp5 block	GSIS activator	S100A4 MyoIIA	PDI inh
CCCCCCCCCCCCCCCC[n+]1ccccc1	6	7	497*	-12	?
Cc1ccc(S(=O)(=O)N(C)C[C@H]2OCCCC[C@H](C)Oc3ccc(NC(=O)Nc4c(C)noc4C)cc3C(=O)N([C@H](C)CO)C[C@H]2C)cc1	3	-3	-2	1	.
Cc1ccc2nc(-c3cccc(Br)c3)c(Cc3cccc(Cl)c3)n2c1	-1	25*	.	-5	.
O=C(Nc1ccnn1C1CCN(Cc2ccc(OC(F)F)cc2)CC1)C1CCCC1	19*	7	0	2	-4
CC(C)NC(=O)N[C@@H]1CC[C@@H](CCn2cc(-c3ccccc3)nn2)O[C@H]1CO	-2	0	3	15	.
O=C(O)c1cccc(NC(=O)c2cn(-c3ccccc3)nc2-c2cccc(Br)c2)c1	16*	2	-10	-5	7
O=C(C[C@H]1C[C@@H]2c3cc(NC(=O)Nc4ccccc4F)ccc3O[C@@H]2[C@@H](CO)O1)NCc1ccc(Oc2ccccc2)cc1	18*	1	-29	-9	.
Cc1ccc(S(=O)(=O)N2CCC(C(=O)OCC(=O)N(Cc3ccccc3)C(C)C)CC2)cc1C	.	2	.	7	14
CC1(C)CC(=O)C2=C(C1)c1c(ccc3ccccc13)NC2c1cc([N+](=O)[O-])cc([N+](=O)[O-])c1O (stereo not drawn)	17*	-2	-5	7	0
C[C@@H]1CN([C@@H](C)CO)C(=O)c2cccc(NS(=O)(=O)c3ccc(F)cc3)c2O[C@@H]1CN(C)C(=O)Nc1ccc2c(c1)OCO2	-4	0	-17	11	.
Cc1ccc(S(=O)(=O)Nc2ccc3c(c2)C(=O)N([C@H](C)CO)C[C@H](C)[C@H](CN(C)S(=O)(=O)c2ccc(Cl)cc2)OCCCC[C@H](C)O3)cc1	.	.	18	.	.
CCCNC(=O)Nc1ccc2c(c1)OC[C@@H](C)N(CCC)C[C@H](C)[C@H](OC)CN(C)C2=O	8	6	-8	9	.
COc1ccc(-n2sc3ccccc3c2=O)cc1	-8	5	87*	-9	7
C[C@H]1CN([C@@H](C)CO)C(=O)Cc2cc(NC(=O)Cc3ccccc3)ccc2O[C@H]1CN(C)Cc1ccncc1	-6	-2	-8	14	.
COc1ccc(C)cc1NC(=O)c1cccc(C(=O)Nc2cc(C)ccc2OC)c1	16*	3	-2	8	-2
Cc1cc(C)c(OCCCCN(C)C)c(Br)c1	15*	-5	13	-22	-1
COc1ccc(S(=O)(=O)N(C)C[C@H]2Oc3c(NC(=O)Nc4c(C)noc4C)cccc3C(=O)N([C@H](C)CO)C[C@H]2C)cc1	.	.	7	.	.
COc1ccc(S(=O)(=O)N(C)C[C@H]2Oc3ncc(/C=C/c4ccccc4)cc3C(=O)N([C@H](C)CO)C[C@@H]2C)cc1	20*	-1	.	1	.
NC(=O)N/N=C/c1ccc(N2CCOCC2)s1	4	2	9	-29	1
CCn1c(C)nc2cc(C(=O)NNC(=O)Nc3ccc(Cl)c(Cl)c3)ccc21	18*	0	-2	-5	.
COc1ccc(NC(=O)N[C@H]2CC[C@H](CCNC(=O)c3ccccc3F)O[C@@H]2CO)cc1	-1	3	3	5	.
COc1ccc(S(=O)(=O)N(C)C[C@@H]2OCCCC[C@H](C)Oc3ccc(NS(=O)(=O)c4ccccc4)cc3C(=O)N([C@H](C)CO)C[C@@H]2C)cc1	8	-1	-49	2	.
O=C(C1CCCCC1)N1C[C@H]2[C@@H](c3ccccc31)[C@H](CO)N2C(=O)Cc1ccccn1	16*	3	-10	-2	.
Cc1cc(N)n(-c2ccc(C(=O)O)cc2)n1	2	4	-3	-1	3
CCOC(=O)CSc1nc(=O)n2ccc(C)cc2n1	31*	6	6	7	2
SMILES	SIRT5 block	ERp5 block	GSIS activator	S100A4 MyoIIA	PDI inh
CO[C@@H]1CN(C)C(=O)c2ccc(NS(C)(=O)=O)cc2OC[C@@H](C)N(C(=O)C2CC2)C[C@@H]1C	0	-3	-9	0	.
COc1ccc(NC(=O)N(C)C[C@H]2Oc3ccc(NS(=O)(=O)c4cccs4)cc3C(=O)N([C@H](C)CO)C[C@H]2C)cc1	-2	1	10	12	.
COc1ccc(S(=O)(=O)N(C)C[C@@H]2OCCCC[C@@H](C)Oc3ccc(NC(=O)Nc4ccc(F)cc4)cc3C(=O)N([C@H](C)CO)C[C@@H]2C)cc1	13	-1	7	0	.
CC(C)CC#Cc1ccc2c(c1)O[C@H](CN(C)C(=O)c1cccc(F)c1)[C@@H](C)CN([C@H](C)CO)S2(=O)=O	22*	4	-30	51	.
CCOC(=O)c1oc2cccc(O)c2c1C	.	.	.	.	8
CCC(=O)N[C@H]1CC[C@H](CC(=O)NCC2CCCCC2)O[C@@H]1CO	1	-1	1	12	.
O=C(C[C@@H]1C[C@H]2c3cc(NC(=O)NC4CCCC4)ccc3O[C@H]2[C@H](CO)O1)NCc1ccncc1	-3	-4	-5	-9	.
Cc1noc(C)c1S(=O)(=O)Nc1ccc2c(c1)C(=O)N([C@H](C)CO)C[C@@H](C)[C@H](CN(C)Cc1ccc(C(F)(F)F)cc1)OCCCC[C@H](C)O2	18*	2	-22	-8	.
COc1ccc(CN(C)C[C@H]2Oc3ccc(NS(=O)(=O)c4ccccc4)cc3C(=O)N([C@H](C)CO)C[C@H]2C)cc1	-5	-1	8	-26	.
O=C(NC1CCCC1)[C@@H]1[C@@H](CO)[C@@H]2Cn3c(ccc(-c4ccncc4)c3=O)[C@@H]2N1CCc1ccccc1	1	0	-13	9	.
CCS(=O)(=O)N1CC2(C1)[C@H](c1ccccc1)[C@H](CO)N2C(=O)C1CC1	2	-2	4	1	.
CC(C)Cc1ccc(C(C)C(N)=Nc2ccc(O)cc2)cc1 (stereo not drawn)	19*	1	7	-4	2
O=C(Nc1ccccc1F)N1C[C@H]2[C@@H](c3ccccc31)[C@H](CO)N2C(=O)C1CCCCC1	4	0	-8	1	.
Cc1cc(Br)ccc1SCC(=O)OC/C(O)=C(\C#N)c1nc2ccccc2[nH]1	21*	0	6	15	-3
Cc1ccc(S(=O)(=O)Nc2ccc3c(c2)C(=O)N([C@@H](C)CO)C[C@@H](C)[C@@H](CN(C)Cc2ccc(-c4ccccc4)cc2)O3)cc1	17*	-10	-37	0	.
CC(C)OC(=O)c1nn2c(C(F)(F)F)cc(-c3ccco3)nc2c1Cl	.	.	.	.	-1

Source: PubChem
